We go through 21 compounds from ChEMBL document CHEMBL1147184, “Design and synthesis of long-acting inhibitors of dipeptidyl peptidase IV” (Bioorg Med Chem, 2007).

For data set [1], the system named is Rattus norvegicus. In words: Ex vivo inhibition of DPP4 in Sprague-Dawley rat plasma at 1 mg/kg, po after 6 hrs. It is filed as functional. The gist of the method: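 Male SD rats, 6–7 weeks old, fasted at least 8 h, given a single oral dose of 1 mg/kg in 0.5% methylcellulose. Jugular blood taken before dosing and up to 10 h after. Plasma mixed 1:1 with 60 µM Gly-Pro-AMC. Initial rate taken from AMC fluorescence (ex 355/em 460 nm) at 37 °C. Percent inhibition calculated against basal activity.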

Data set [2] can be described thus: Drug level in blood of Sprague-Dawley rat at 1 mg/kg, po after 0.25 hrs in absence of glucuronidase. It is filed as ADME, organism-based. Also noted: dose 1 mg/kg, route oral. The note with it: read-out: Drug uptake. The gist of the method: (§1)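 Male SD rats, fasted 24 h, given a single oral dose of 1 mg/kg as a solution in 0.5% methylcellulose. Blood drawn from the jugular vein. Plasma protein precipitated with acetonitrile, supernatant evaporated and reconstituted in mobile phase, then analysed by LC/MS/MS with no β-glucuronidase/arylsulfatase step.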

Data set [3] in a line: Stability in Tris buffer at pH 7.4. It is filed as physicochemical. The gist of the method: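 Compound at 1 mg/mL in 100 mM Tris buffer, pH 7.4, held at room temperature. Remaining parent measured by LC/MS peak area at 0, 2, 6 and 24 h. Half-life obtained from a linear first-order fit of log(peak area/time-zero area) against time.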
The nature of data set [4]: Drug level in blood of Sprague-Dawley rat at 1 mg/kg, po after 6 hrs in absence of glucuronidase. It is filed as ADME, organism-based. More on the design: dose 1 mg/kg, route oral. The note with it: read-out: Drug uptake. In short, it runs like this:
as §1

The nature of data set [5]: Drug level in blood of Sprague-Dawley rat at 1 mg/kg, po after 2 hrs in absence of glucuronidase. Also noted: dose 1 mg/kg, route oral. Type of data set: ADME, organism-based. The note with it: read-out: Drug uptake. In short, it runs like this:
as §1

For data set [6], the species on record is Rattus norvegicus. Description: animal or person. The note with it: Sprague-Dawley, Plasma, po, 10 h, read-out: Inhibition.
Data set [7] is described as follows: Oral bioavailability in Sprague-Dawley rat at 10 mg/5 ml/kg, po. Type of data set: ADME, organism-based. The note with it: in vivo, 10 mg/kg. The gist of the method: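 Male SD rats, 5–7 weeks old, fasted 24 h. Oral dose 10 mg/5 mL/kg in 0.5% methylcellulose compared with iv bolus of 0.3 mg/2 mL/kg in saline via jugular vein. Plasma sampled from 0 to 24 h and measured by LC/MS/MS. F calculated from dose-normalised AUC ratio, po over iv.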

For data set [8], the target named is Dipeptidyl peptidase 4 (Rattus norvegicus) (UniProt P14740). Description: Inhibition of DPP4 in rat liver microsomes in presence of UDPGA. The note with it: Microsome. For orientation: Microsomes from liver hold many membrane-bound enzymes, among them those of drug oxidation.
The subject of data set [9] is Rattus norvegicus. Description: Effect on plasma glucose level in orally dosed Sprague-Dawley rat by OGTT assay. It is filed as functional, organism-based. In short, it runs like this:
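Male SD rats (400–460 g) fasted at least 20 h. Vehicle (0.5% methylcellulose) or drug at 0.01, 0.03 or 0.1 mg/kg given po at −30 min, then oral glucose 1 g/kg at 0 min. Tail blood taken at −5, 5, 10, 15, 30, 60 and 120 min. Plasma glucose read by glucose oxidase–peroxidase dye method. Mean ± SE, n = 8; Student's t-test vs vehicle.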

A short description of data set [10]: Oral bioavailability in Sprague-Dawley rat at 1 mg/5 ml/kg, po. It is filed as ADME, organism-based. The note with it: in vivo, 1 mg/kg. In short, it runs like this: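 Male SD rats, 5–7 weeks old, fasted 24 h, n = 3 per route. Oral dose 1 mg/5 mL/kg in 0.5% methylcellulose. Slow iv bolus of 0.3 mg/2 mL/kg in saline via jugular vein. Jugular blood sampled from 0 to 24 h; plasma analysed by LC/MS/MS. F = (AUCpo/Dpo)/(AUCiv/Div) × 100.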

The source made the active and inactive calls.

Chain of Dipeptidyl peptidase 4 (Rattus norvegicus) (P14740 whole entry, looked up): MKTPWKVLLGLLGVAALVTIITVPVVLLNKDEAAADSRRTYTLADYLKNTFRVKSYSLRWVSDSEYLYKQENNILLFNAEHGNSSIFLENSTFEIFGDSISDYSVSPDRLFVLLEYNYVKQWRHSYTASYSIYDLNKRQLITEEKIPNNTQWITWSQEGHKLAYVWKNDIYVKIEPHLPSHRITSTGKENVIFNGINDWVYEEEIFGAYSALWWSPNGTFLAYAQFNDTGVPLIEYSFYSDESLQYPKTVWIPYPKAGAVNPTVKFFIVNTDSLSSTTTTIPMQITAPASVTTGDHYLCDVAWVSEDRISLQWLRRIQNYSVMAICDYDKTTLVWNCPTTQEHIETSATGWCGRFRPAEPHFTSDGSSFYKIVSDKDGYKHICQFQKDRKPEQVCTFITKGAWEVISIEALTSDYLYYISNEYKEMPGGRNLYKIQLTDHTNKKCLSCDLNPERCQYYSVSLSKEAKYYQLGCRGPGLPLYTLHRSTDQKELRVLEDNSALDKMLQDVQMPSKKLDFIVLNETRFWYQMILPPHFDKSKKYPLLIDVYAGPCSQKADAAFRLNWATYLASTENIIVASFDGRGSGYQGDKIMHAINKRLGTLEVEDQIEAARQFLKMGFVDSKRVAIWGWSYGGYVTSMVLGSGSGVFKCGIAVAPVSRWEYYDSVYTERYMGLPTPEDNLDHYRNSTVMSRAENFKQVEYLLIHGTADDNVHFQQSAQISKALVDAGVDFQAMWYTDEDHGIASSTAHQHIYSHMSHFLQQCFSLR

The compound `Cc1cc(C)c([C@@H]2CN[C@H](C(=O)N3CCC[C@H]3C#N)C2)c(C)c1O` gave an inhibition in vivo at 1 mg/kg with Rattus norvegicus [1] of 39%. The concentration at 0.25 h in data set [2] was 9.7 ng/mL. In data set [3], the half-life (in general, the time needed for the level to fall by half in the phase considered) was 40 h. Moreover, in data set [4], the concentration at 6 h came out at 0.95 ng/mL. Moreover, the concentration at 2 h in data set [5] is 0.65 ng/mL.
`COc1cc(O)cc(OC)c1[C@@H]1CN[C@H](C(=O)N2CCC[C@H]2C#N)C1`: the figures for the inhibition in vivo at 1 mg/kg in the data set filed under Rattus norvegicus [6] and in the data set on Rattus norvegicus [1] were 66% and 81%, respectively. Further, in data set [3], the half-life is 59 h.
Compound `C=CC[C@@H]1CN[C@H](C(=O)N2CCC[C@H]2C#N)C1` registered an inhibition in vivo at 1 mg/kg in the data set on Rattus norvegicus [1] of 38%.
`N#C[C@@H]1CCCN1C(=O)[C@@H]1C[C@H](c2ccccc2O)CN1` gave an inhibition in vivo at 1 mg/kg in the data set with Rattus norvegicus [1] of 43%. The compound also gave a half-life in data set [3] of 3.2 h.
The corresponding values for `CCc1cc(O)cc(C)c1[C@@H]1CN[C@H](C(=O)N2CCC[C@H]2C#N)C1` are 86% and 39 h.
For the compound `Cc1cccc(C)c1[C@@H]1CN[C@H](C(=O)N2CCC[C@H]2C#N)C1`, the inhibition in vivo at 1 mg/kg in the data set with Rattus norvegicus [1] was found to be 91%.
With `COc1cc(O)cc(C)c1[C@@H]1CN[C@H](C(=O)N2CCC[C@H]2C#N)C1`, the results for the inhibition in vivo at 1 mg/kg in the data set filed under Rattus norvegicus [6] and in the data set with Rattus norvegicus [1] were 73% and 90%, respectively. Further, in [2], the concentration at 0.25 h was determined as 0.49 ng/mL. For the same compound, the half-life in data set [3] was 49 h. Moreover, in [7], the bioavailability (usually the share of a dose that reaches the circulation, judged against a reference dose that is usually intravenous) was 0.1%. Besides, the result in data set [8] was Active.
For `Cc1ccc(O)c(C)c1[C@@H]1CN[C@H](C(=O)N2CCC[C@H]2C#N)C1`, the inhibition in vivo at 1 mg/kg worked out at 83% in the data set filed under Rattus norvegicus [6] and 95% in the data set on Rattus norvegicus [1]. The same compound gave a half-life in data set [3] of 65 h. Besides, the Activity result in the data set on Rattus norvegicus [9] is “Dose-dependent effect”.
As for `N#C[C@@H]1CCCN1C(=O)[C@@H]1C[C@H](C2CCCCC2)CN1`, the inhibition in vivo at 1 mg/kg in the data set with Rattus norvegicus [1] was determined as 38%.
Regarding `N#C[C@@H]1CCCN1C(=O)[C@@H]1CCCN1`, the inhibition in vivo at 1 mg/kg with Rattus norvegicus [1] was found to be 20%.
`C=C(C)C[C@@H]1CN[C@H](C(=O)N2CCC[C@H]2C#N)C1`: in the data set with Rattus norvegicus [1], the inhibition in vivo at 1 mg/kg is 27%.
Take `Cc1cc(O)cc(C)c1[C@@H]1CN[C@H](C(=O)N2CCC[C@H]2C#N)C1`: the inhibition in vivo at 1 mg/kg is 57% in the data set filed under Rattus norvegicus [6] and 88% in the data set on Rattus norvegicus [1]. Further, the half-life in data set [3] was 31 h. Also, the bioavailability in data set [10] worked out at 3%.
Take `COc1c(O)ccc(C)c1[C@@H]1CN[C@H](C(=O)N2CCC[C@H]2C#N)C1`: the figures for the inhibition in vivo at 1 mg/kg in the data set listed under Rattus norvegicus [6] and with Rattus norvegicus [1] were 86% and 94%, respectively. The same compound displayed a bioavailability in data set [10] of 2%.
As to `CC(C)C[C@@H]1CN[C@H](C(=O)N2CCC[C@H]2C#N)C1`, in the data set with Rattus norvegicus [1], the inhibition in vivo at 1 mg/kg turned out to be 40%.
Same read-out and setting: the figure for `N#C[C@@H]1CCCN1C(=O)[C@@H]1C[C@@H](c2ccccc2)CN1` is 17%; for `N#C[C@@H]1CCCN1C(=O)[C@@H]1C[C@H](c2ccccc2)CN1` it is 60%.
In the data set with Rattus norvegicus [1], `N#C[C@@H]1CCCN1C(=O)[C@@H]1C[C@H](C2C3CC4CC(C3)CC2C4)CN1` (stereo not given in full) registered an inhibition in vivo at 1 mg/kg of 47%.
With `CCOc1cc(O)cc(OCC)c1[C@@H]1CN[C@H](C(=O)N2CCC[C@H]2C#N)C1`, the inhibition in vivo at 1 mg/kg is 50% in the data set listed under Rattus norvegicus [6] and 79% in the data set with Rattus norvegicus [1].
With `N#C[C@@H]1CCCN1C(=O)[C@@H]1C[C@H](c2ccc(O)cc2)CN1`, in the data set on Rattus norvegicus [1], the inhibition in vivo at 1 mg/kg is 85%. For the same compound, in data set [3], the half-life is 21 h.
The corresponding values for `N#C[C@@H]1CCCN1C(=O)[C@@H]1C[C@H](c2cccc(O)c2)CN1` are 77% and 20 h.
Turning to `CCC[C@@H]1CN[C@H](C(=O)N2CCC[C@H]2C#N)C1`, the inhibition in vivo at 1 mg/kg with Rattus norvegicus [1] was 50%.
